Measured values: ChEMBL document CHEMBL5724801, “EUbOPEN Chemogenomics Library - Multiplex” (2024)
Values joined by “and” are separate entries in the source; they are usually repeats but may differ in a detail not shown here. Equal entries are not always repeated.

Assays:
[1] = tested on: U2OS; assay: Multiplex assay against U2OS; type: toxicity, cell-based; details: human
In short: (§1)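 Tubulin, mitochondrial-mass and membrane-permeability phenotypes are per cents of healthy-nucleus cells. Cells were gated by CellPathfinder machine learning into Hoechst high-intensity objects or normal cells, normal cells into healthy, pyknosed or fragmented nuclei, and pyknosed cells into mitotic or apoptotic. Before that, live cells stained at seeding with Hoechst33342, BioTracker Green Microtubule Cytoskeleton Dye, MitoTracker Red and Annexin V Alexa Fluor 680 were imaged on a CQ1 microscope at 37°C and 5% CO2 after compound addition.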

[2] = tested on: Fibroblast; assay: Multiplex assay against human fibroblast; type: toxicity, cell-based; in short: as §1
[3] = 24 h, 10 µM, compound concentration 10 uM
[4] = 48 h, 1 µM, compound concentration 1 uM
[5] = 48 h, 10 µM, compound concentration 10 uM
[6] = 12 h, 1 µM, compound concentration 1 uM
[7] = 12 h, 10 µM, compound concentration 10 uM
[8] = 24 h, 1 µM, compound concentration 1 uM

## O=C(Nc1cc(C(F)(F)F)cc(C(F)(F)F)c1)c1cc(Cl)ccc1O [IMD-0354]
[1]; [3]
  Population Fragmented Nuclei (%): 1.8% and 8.77%
  Population Healthy Nuclei (%): 79.5% and 73.68%
  Population Hoechst High Intensity Objects (%): 0%
  Population Membrane Permeable-Phenotype (%): 2.55% and 1.59%
  Population Mitochondria Different-Phenotype (%): 0% and 0.79%
  Population Mitotic Cells (%): 39.76% and 26.67%
  Population Normal (%): 100%
  Population Pyknosed Nuclei (%): 18.69% and 17.54%
  Population Tubulin-Different-Phenotype (%): 3.4% and 0%
  Total Cell Count: 444 and 171
[1]; [4]
  Population Apoptotic (%): 46.15% and 44.44%
  Population Fragmented Nuclei (%): 2.37% and 2.99%
  Population Healthy Nuclei (%): 91.15% and 83.53%
  Population Hoechst High Intensity Objects (%): 0%
  Population Membrane Permeable-Phenotype (%): 0.68% and 0.36%
  Population Mitochondria Different-Phenotype (%): 0.14% and 3.58%
  Population Mitotic Cells (%): 53.85% and 55.56%
  Population Normal (%): 100%
  Population Pyknosed Nuclei (%): 6.48% and 13.47%
  Population Tubulin-Different-Phenotype (%): 1.23% and 0.36%
  Total Cell Count: 802 and 334
[1]; [5]
  Population Apoptotic (%): 62.57% and 80.82%
  Population Healthy Nuclei (%): 51.4% and 35.44%
  Population Hoechst High Intensity Objects (%): 0% and 0.63%
  Population Membrane Permeable-Phenotype (%): 13.86% and 7.14%
  Population Mitochondria Different-Phenotype (%): 1.49% and 1.79%
  Population Mitotic Cells (%): 37.43% and 19.18%
  Population Normal (%): 100% and 99.37%
  Population Pyknosed Nuclei (%): 45.55% and 46.2%
  Population Tubulin-Different-Phenotype (%): 11.39% and 8.93%
  Total Cell Count: 393 and 159
[2]; [6]
  Population Apoptotic (%): 6.12% and 12.9%
  Population Fragmented Nuclei (%): 11.69% and 4.09%
  Population Healthy Nuclei (%): 56.49% and 77.78%
  Population Hoechst High Intensity Objects (%): 0%
  Population Membrane Permeable-Phenotype (%): 4.6% and 8.27%
  Population Mitochondria Different-Phenotype (%): 6.9% and 2.26%
  Population Mitotic Cells (%): 93.88% and 87.1%
  Population Normal (%): 100%
  Population Pyknosed Nuclei (%): 31.82% and 18.13%
  Population Tubulin-Different-Phenotype (%): 8.05% and 22.56%
  Total Cell Count: 154 and 171
[2]; [7]
  Population Apoptotic (%): 0% and 6.33%
  Population Fragmented Nuclei (%): 23.45% and 22.08%
  Population Healthy Nuclei (%): 49.56% and 45%
  Population Hoechst High Intensity Objects (%): 0%
  Population Membrane Permeable-Phenotype (%): 3.57% and 2.78%
  Population Mitochondria Different-Phenotype (%): 0% and 6.48%
  Population Mitotic Cells (%): 100% and 93.67%
  Population Normal (%): 100%
  Population Pyknosed Nuclei (%): 26.99% and 32.92%
  Total Cell Count: 226 and 240
[2]; [8]
  Population Apoptotic (%): 9.09% and 16.33%
  Population Fragmented Nuclei (%): 10.5% and 2.76%
  Population Healthy Nuclei (%): 59.12% and 70.17%
  Population Hoechst High Intensity Objects (%): 0%
  Population Membrane Permeable-Phenotype (%): 8.41% and 8.66%
  Population Mitochondria Different-Phenotype (%): 2.8% and 0.79%
  Population Mitotic Cells (%): 90.91% and 83.67%
  Population Normal (%): 100%
  Population Pyknosed Nuclei (%): 30.39% and 27.07%
  Population Tubulin-Different-Phenotype (%): 14.02% and 25.2%
  Total Cell Count: 181
[2]; [3]
  Population Apoptotic (%): 7.58% and 18.81%
  Population Fragmented Nuclei (%): 25.35% and 26.19%
  Population Healthy Nuclei (%): 44.24% and 33.73%
  Population Hoechst High Intensity Objects (%): 0%
  Population Mitochondria Different-Phenotype (%): 0% and 1.18%
  Population Mitotic Cells (%): 92.42% and 81.19%
  Population Normal (%): 100%
  Population Pyknosed Nuclei (%): 30.41% and 40.08%
  Total Cell Count: 217 and 252
[2]; [4]
  Population Apoptotic (%): 7.14% and 17.65%
  Population Fragmented Nuclei (%): 19.1% and 8.99%
  Population Healthy Nuclei (%): 49.44% and 71.91%
  Population Hoechst High Intensity Objects (%): 0%
  Population Membrane Permeable-Phenotype (%): 5.68% and 16.41%
  Population Mitochondria Different-Phenotype (%): 9.09% and 0%
  Population Mitotic Cells (%): 92.86% and 82.35%
  Population Normal (%): 100%
  Population Pyknosed Nuclei (%): 31.46% and 19.1%
  Population Tubulin-Different-Phenotype (%): 18.18% and 32.03%
  Total Cell Count: 178
[2]; [5]
  Population Apoptotic (%): 32.47% and 70.37%
  Population Fragmented Nuclei (%): 33.5%
  Population Healthy Nuclei (%): 28% and 39.5%
  Population Hoechst High Intensity Objects (%): 0%
  Population Membrane Permeable-Phenotype (%): 17.86% and 22.78%
  Population Mitochondria Different-Phenotype (%): 1.79% and 2.53%
  Population Mitotic Cells (%): 67.53% and 29.63%
  Population Normal (%): 100%
  Population Pyknosed Nuclei (%): 38.5% and 27%
  Population Tubulin-Different-Phenotype (%): 26.79% and 75.95%
  Total Cell Count: 200
